Consider one compound from ChEMBL document CHEMBL2380295, “Structure-activity studies on the side chain of a simplified analog of aplysiatoxin (aplog-1) with anti-proliferative activity” (Bioorg Med Chem, 2013).

Tested on in one data set: not listed separately
Description: Cytotoxicity against human Raji cells assessed as cell viability at 10^-6 M. Type of data set: cell-based. The following applies: read-out: Activity.
For the compound `CC1(C)CC[C@@H]2CC(=O)O[C@@H](CO)CC(=O)O[C@@H]3C[C@@H](CCCCc4ccc(I)c(O)c4)O[C@@]1(C3)O2`, the viability at 1 µM turned out to be 40%.

Tested on in a further data set: not listed separately
Kind of data set: Cytotoxicity against human Raji cells assessed as cell viability at 10^-7 M. To be noted: read-out: Activity. It is filed as cell-based.
As to `CC1(C)CC[C@@H]2CC(=O)O[C@@H](CO)CC(=O)O[C@@H]3C[C@@H](CCCCc4ccc(I)c(O)c4)O[C@@]1(C3)O2`, the viability at 0.1 µM stood at 50%.

Another data set concerns Human gammaherpesvirus 4. Kind of data set: Induction of EBV-early antigen expressed in human Raji cells at 10^-6 M after 48 hrs by immunofluorescence assay relative to control. To be noted: human gammaherpesvirus 4, raji, 1 µM. Type of data set: organism-based. Summed up: (§1)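 Raji B-lymphoblastoid cells (5 × 10^5/mL) in RPMI 1640 with 10% FBS, with 4 mM sodium n-butyrate as synergist and test compound at 10^-7 or 10^-6 M (final DMSO 0.4%). Incubated 48 h at 37 °C under 5% CO2. Smears were stained by indirect immunofluorescence using NPC patient serum and FITC anti-human IgG. At least 500 cells counted; % EA-positive recorded; n = 3, SEM.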
Turning to `CC1(C)CC[C@@H]2CC(=O)O[C@@H](CO)CC(=O)O[C@@H]3C[C@@H](CCCCc4ccc(I)c(O)c4)O[C@@]1(C3)O2`, the Activity was 2.3%.

A further data set relates to Human gammaherpesvirus 4. Kind of data set: Induction of EBV-early antigen expressed in human Raji cells at 10^-7 M after 48 hrs by immunofluorescence assay relative to control. It is filed as organism-based. The following applies: human gammaherpesvirus 4, raji, 0.1 µM. Summed up: as §1
In the case of `CC1(C)CC[C@@H]2CC(=O)O[C@@H](CO)CC(=O)O[C@@H]3C[C@@H](CCCCc4ccc(I)c(O)c4)O[C@@]1(C3)O2`, the Activity turned out to be 2.1%.

The subject of another data set is PC-3. Description: Growth inhibition of human PC3 cells after 48 hrs by sulforhodamine B assay. It is filed as functional. The following applies: PC-3, 48 h. Summed up:
(§2)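 Yamori 39-line human cancer panel, NCI method with modifications. Cells plated in RPMI 1640 plus 5% FBS, attached overnight, then exposed 48 h to compound at 10^-8, 10^-7, 10^-6, 10^-5 and 10^-4 M. Sulforhodamine B staining read at 525 nm; % growth = 100[(T−T0)/(C−T0)] from duplicate-point averages, with T0 the time-zero absorbance. GI50 is the concentration giving 50.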
(In general: Sulforhodamine B stains cellular protein and so reports cell mass.)
Take `CC1(C)CC[C@@H]2CC(=O)O[C@@H](CO)CC(=O)O[C@@H]3C[C@@H](CCCCc4ccc(I)c(O)c4)O[C@@]1(C3)O2`: the 50% growth inhibitory concentration (GI50) (as a rule, the concentration at which growth is held to half of that of the control) was 3.09 µM.

In a further data set the test system is DU-145. Kind of data set: Growth inhibition of human DU145 cells after 48 hrs by sulforhodamine B assay. Type of data set: functional. The following applies: DU-145, 48 h. Summed up:
as §2
As for `CC1(C)CC[C@@H]2CC(=O)O[C@@H](CO)CC(=O)O[C@@H]3C[C@@H](CCCCc4ccc(I)c(O)c4)O[C@@]1(C3)O2`, growth was halved (GI50) at 11.7 µM.

The next data set has as its system MKN-74. Description: Growth inhibition of human MKN74 cells after 48 hrs by sulforhodamine B assay. It is filed as functional. To be noted: MKN-74, 48 h. Summed up: as §2
Take `CC1(C)CC[C@@H]2CC(=O)O[C@@H](CO)CC(=O)O[C@@H]3C[C@@H](CCCCc4ccc(I)c(O)c4)O[C@@]1(C3)O2`: the 50% growth inhibitory concentration (GI50) was 11.7 µM.

A further data set concerns MKN-28. Description: Growth inhibition of human MKN28 cells after 48 hrs by sulforhodamine B assay. It is filed as functional. To be noted: MKN-28, 48 h. Summed up: as §2
In turn, `CC1(C)CC[C@@H]2CC(=O)O[C@@H](CO)CC(=O)O[C@@H]3C[C@@H](CCCCc4ccc(I)c(O)c4)O[C@@]1(C3)O2` gave a GI50 of 0.617 µM.

In another data set the test system is MKN-45. Description: Growth inhibition of human MKN45 cells after 48 hrs by sulforhodamine B assay. Type of data set: functional. To be noted: MKN-45, 48 h. Summed up: as §2
For the compound `CC1(C)CC[C@@H]2CC(=O)O[C@@H](CO)CC(=O)O[C@@H]3C[C@@H](CCCCc4ccc(I)c(O)c4)O[C@@]1(C3)O2`, the 50% growth inhibitory concentration (GI50) was 11.7 µM.

A further data set relates to MKN-7. Kind of data set: Growth inhibition of human MKN7 cells after 48 hrs by sulforhodamine B assay. Type of data set: functional. To be noted: MKN-7, 48 h. Summed up: as §2
`CC1(C)CC[C@@H]2CC(=O)O[C@@H](CO)CC(=O)O[C@@H]3C[C@@H](CCCCc4ccc(I)c(O)c4)O[C@@]1(C3)O2` gave a concentration for 50% growth inhibition (GI50) of 13.5 µM.

Another data set concerns St-4. Kind of data set: Growth inhibition of human St-4 cells after 48 hrs by sulforhodamine B assay. To be noted: St-4, 48 h. It is filed as functional. Summed up: as §2
`CC1(C)CC[C@@H]2CC(=O)O[C@@H](CO)CC(=O)O[C@@H]3C[C@@H](CCCCc4ccc(I)c(O)c4)O[C@@]1(C3)O2`: the GI50 is 0.933 µM.

Tested on in another data set: not listed separately
Description: Growth inhibition of human MKN1 cells after 48 hrs by sulforhodamine B assay. It is filed as functional. To be noted: MKN-1, 48 h. Summed up:
as §2
`CC1(C)CC[C@@H]2CC(=O)O[C@@H](CO)CC(=O)O[C@@H]3C[C@@H](CCCCc4ccc(I)c(O)c4)O[C@@]1(C3)O2`: it took 11.2 µM to inhibit growth by half (GI50).

Tested on in the next data set: not listed separately
Description: Growth inhibition of human RXF631L cells after 48 hrs by sulforhodamine B assay. It is filed as functional. To be noted: RXF 631, 48 h. Summed up: as §2
Compound `CC1(C)CC[C@@H]2CC(=O)O[C@@H](CO)CC(=O)O[C@@H]3C[C@@H](CCCCc4ccc(I)c(O)c4)O[C@@]1(C3)O2` showed a 50% growth inhibitory concentration (GI50) of 12 µM.

The next data set concerns ACHN. Kind of data set: Growth inhibition of human ACHN cells after 48 hrs by sulforhodamine B assay. Type of data set: functional.
Conditions: not given
Summed up:
as §2
The compound `CC1(C)CC[C@@H]2CC(=O)O[C@@H](CO)CC(=O)O[C@@H]3C[C@@H](CCCCc4ccc(I)c(O)c4)O[C@@]1(C3)O2` had a GI50 of 10 µM.

A further data set deals with OVCAR-8. Description: Growth inhibition of human OVCAR8 cells after 48 hrs by sulforhodamine B assay. It is filed as functional. To be noted: OVCAR-8, 48 h. Summed up: as §2
As to `CC1(C)CC[C@@H]2CC(=O)O[C@@H](CO)CC(=O)O[C@@H]3C[C@@H](CCCCc4ccc(I)c(O)c4)O[C@@]1(C3)O2`, the GI50 is 16.2 µM.

The subject of the next data set is SK-OV-3. Description: Growth inhibition of human SKOV3 cells after 48 hrs by sulforhodamine B assay. It is filed as functional. To be noted: SK-OV-3, 48 h. Summed up: as §2
As for `CC1(C)CC[C@@H]2CC(=O)O[C@@H](CO)CC(=O)O[C@@H]3C[C@@H](CCCCc4ccc(I)c(O)c4)O[C@@]1(C3)O2`, growth was halved (GI50) at 14.8 µM.

A further data set relates to OVCAR-5. Kind of data set: Growth inhibition of human OVCAR5 cells after 48 hrs by sulforhodamine B assay. Type of data set: functional. The following applies: OVCAR-5, 48 h. Summed up:
as §2
Compound `CC1(C)CC[C@@H]2CC(=O)O[C@@H](CO)CC(=O)O[C@@H]3C[C@@H](CCCCc4ccc(I)c(O)c4)O[C@@]1(C3)O2` showed a GI50 of 4.47 µM.

For the next data set, the system named is OVCAR-3. Kind of data set: Growth inhibition of human OVCAR3 cells after 48 hrs by sulforhodamine B assay. It is filed as functional. The following applies: OVCAR-3, 48 h. Summed up: as §2
In turn, `CC1(C)CC[C@@H]2CC(=O)O[C@@H](CO)CC(=O)O[C@@H]3C[C@@H](CCCCc4ccc(I)c(O)c4)O[C@@]1(C3)O2` showed a 50% growth inhibitory concentration (GI50) of 6.31 µM.

The next data set deals with OVCAR-4. Description: Growth inhibition of human OVCAR4 cells after 48 hrs by sulforhodamine B assay. It is filed as functional. The following applies: OVCAR-4, 48 h. Summed up:
as §2
For the compound `CC1(C)CC[C@@H]2CC(=O)O[C@@H](CO)CC(=O)O[C@@H]3C[C@@H](CCCCc4ccc(I)c(O)c4)O[C@@]1(C3)O2`, the 50% growth inhibitory concentration (GI50) was 13.2 µM.

Another data set relates to DMS-114. Kind of data set: Growth inhibition of human DMS114 cells after 48 hrs by sulforhodamine B assay. It is filed as functional. The following applies: DMS-114, 48 h. Summed up: as §2
As for `CC1(C)CC[C@@H]2CC(=O)O[C@@H](CO)CC(=O)O[C@@H]3C[C@@H](CCCCc4ccc(I)c(O)c4)O[C@@]1(C3)O2`, the GI50 was 10.7 µM.

A further data set relates to LOX IMVI. Kind of data set: Growth inhibition of human LOXIMVI cells after 48 hrs by sulforhodamine B assay. It is filed as functional.
Conditions: not given
Summed up: as §2
Compound `CC1(C)CC[C@@H]2CC(=O)O[C@@H](CO)CC(=O)O[C@@H]3C[C@@H](CCCCc4ccc(I)c(O)c4)O[C@@]1(C3)O2` gave a GI50 of 2.88 µM.

In a further data set the test system is A549. Description: Growth inhibition of human A549 cells after 48 hrs by sulforhodamine B assay. Type of data set: functional. The following applies: A549, 48 h. Summed up: as §2
As to `CC1(C)CC[C@@H]2CC(=O)O[C@@H](CO)CC(=O)O[C@@H]3C[C@@H](CCCCc4ccc(I)c(O)c4)O[C@@]1(C3)O2`, growth was halved (GI50) at 3.31 µM.

The subject of a further data set is DMS-273. Description: Growth inhibition of human DMS273 cells after 48 hrs by sulforhodamine B assay. It is filed as functional. To be noted: DMS-273, 48 h. Summed up: as §2
`CC1(C)CC[C@@H]2CC(=O)O[C@@H](CO)CC(=O)O[C@@H]3C[C@@H](CCCCc4ccc(I)c(O)c4)O[C@@]1(C3)O2` showed a GI50 of 0.191 µM.
